Laboratory results as given in ChEMBL document CHEMBL4257510, “Mercaptoacetate thioesters and their hydrolysate mercaptoacetic acids jointly inhibit metallo-β-lactamase L1” (Medchemcomm, 2018).
Activity calls are given as the source filed them. The rule behind the calls is not given here.

Tests used:
Bacteria [1] = assay: Binding affinity to bacterial metallo-beta-lactamase L1 expressed in Escherichia coli BL21 (DE3) treated with 2-(((4-Chlorobenzoyl)methionyl)thio)acetic acid at 2 to 10 mM after 1 hr by STD NMR method
Outline: (§1)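 1H STD-NMR at 300 MHz on-resonance and 2000 MHz off-resonance saturation. Total saturation time 1.5 s, relaxation delay 2.5 s. Samples were run in D2O with 5% DMSO-d6 and 150 mM NaCl at pH 7.5, after 1 h pre-incubation. Compound came from 100 mM stock in DMSO-d6.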

Bacteria [2] = assay: Inhibition of bacterial metallo-beta-lactamase NDM1 expressed in Escherichia coli BL21 (DE3) at 20 uM using cefazolin as substrate preincubated for 30 mins followed by substrate addition
Bacteria [3] = assay: Inhibition of bacterial metallo-beta-lactamase L1 expressed in Escherichia coli BL21 (DE3) at 20 uM using cefazolin as substrate preincubated for 30 mins followed by substrate addition relative to control
Bacteria [4] = assay: Inhibition of bacterial metallo-beta-lactamase L1 expressed in Escherichia coli BL21 (DE3) assessed as decrease in cefazolin MIC at 16 ug/ml after 16 hrs by broth macrodilution method relative to control
Outline: (§2)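 E. coli BL21(DE3) carrying pET26b-L1 was grown overnight in Mueller-Hinton broth at 37 °C, pelleted and resuspended to OD600 0.1. MICs were determined by CLSI broth macrodilution after at least 16 h at 37 °C, taking the lowest concentration with no visible growth. Triplicates in at least two independent experiments; highest MIC reported.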

Bacteria [5] = assay: Inhibition of bacterial metallo-beta-lactamase L1 expressed in Escherichia coli BL21 (DE3) assessed as cefazolin MIC at 16 ug/ml after 16 hrs by broth macrodilution method (reference value: 32 ug/ml); outline: as §2
[6] = Inhibition of bacterial metallo-beta-lactamase L1 expressed in Escherichia coli BL21 (DE3) using cefazolin as substrate preincubated for 30 mins followed by substrate addition; set-up: species or system Bacteria
Outline: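 IC50 measured at 25 °C with 50 µM cefazolin and inhibitor varied over 0.01–2 µM, after 30 min enzyme–inhibitor pre-incubation. Compounds were dissolved in DMSO and diluted in 30 mM Tris pH 7.0, with final DMSO below 0.1%.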

Bacteria [7] = assay: Inhibition of bacterial metallo-beta-lactamase ImiS expressed in Escherichia coli BL21 (DE3) at 20 uM using imipenem as substrate preincubated for 30 mins followed by substrate addition
Escherichia coli = assay: Potentiation of cefazolin-mediated antibacterial activity against Escherichia coli BL21(DE3) assessed as cefazolin MIC at 16 ug/ml after 16 hrs by broth macrodilution method (reference value: 4 ug/ml); type: functional; outline: as §2
[8] = Retention time of compound by HPLC method; type: physicochemical
Outline: (§3)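 L1-mediated hydrolysis of thioester followed by HPLC under IC50 assay conditions, on a C18 column (150 × 4.6 mm, 5 µm) at 1.0 mL/min.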

L929 = assay: Cytotoxicity against mouse L929 cells up to 200 uM after 48 hrs by CCK8 assay; type: cell-based; details: l929, 48 h
Bacteria [9] = assay: Binding affinity to bacterial metallo-beta-lactamase L1 expressed in Escherichia coli BL21 (DE3) assessed as change in gibbs free energy by ITC method
Bacteria [10] = assay: Binding affinity to bacterial metallo-beta-lactamase L1 expressed in Escherichia coli BL21 (DE3) assessed as change in entropy by ITC method
[11] = Binding affinity to bacterial metallo-beta-lactamase L1 expressed in Escherichia coli BL21 (DE3) by ITC method; set-up: species or system Bacteria
Bacteria [12] = assay: Binding affinity to bacterial metallo-beta-lactamase L1 expressed in Escherichia coli BL21 (DE3) assessed as change in enthalpy by ITC method
[13] = Drug metabolism assessed as bacterial metallo-beta-lactamase L1-mediated hydrolysis measured every 2 hrs for 24 hrs by UV-Vis spectroscopic analysis; type: ADME; details: bacteria
Outline: (§4)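 Thioester in Tris buffer at pH 6.0, 7.0 or 8.5, or at pH 7.0 with increasing L1 concentration. Absorbance at 245 nm was recorded every 2 h over 24 h.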

[14] = Stability in Tris buffer at pH 6 to 8.5 measured every 2 hrs for 24 hrs by UV-Vis spectroscopic analysis; type: physicochemical; details: pH 6, 24 h; outline: as §4
Bacteria [15] = assay: Binding affinity to bacterial metallo-beta-lactamase L1 expressed in Escherichia coli BL21 (DE3) at 2 to 10 mM after 1 hr by STD NMR method; outline: as §1
[16] = Drug level assessed as bacterial metallo-beta-lactamase L1-mediated compound formation treated with 2-(((4-Chlorobenzoyl)methionyl)thio)acetic acid by HPLC method; type: ADME; details: bacteria; outline: as §3

Row | SMILES | Activity (Bacteria [1]) | inhibition (Bacteria [2]) | inhibition (Bacteria [3]) | fold change (FC) (Bacteria [4]) | MIC (Bacteria [5]) | IC50 [6] | inhibition (Bacteria [7]) | MIC (Escherichia coli) | Retention_time [8] | Activity (L929) | deltaG (Bacteria [9]) | TdeltaS (Bacteria [10]) | Kd [11] | deltaH (Bacteria [12]) | Drug metabolism [13] | Stability [14] | Activity (Bacteria [15]) | Drug metabolism [16]
1 | O=C(O)CS | Active | – | – | – | – | – | – | – | – | – | – | – | – | – | – | – | – | –
2 | O=C(O)CSC(=O)[C@H](Cc1c[nH]c2ccccc12)NC(=O)c1cccc([N+](=O)[O-])c1 | – | inactive | 90 to 95% | 2 to 4 | 16 µg/mL | 800 nM | inactive | 4 µg/mL | – | – | – | – | – | – | – | – | – | –
3 | CSCC[C@H](NC(=O)c1cccc(Br)c1)C(=O)SCC(=O)O | – | inactive | 90 to 95% | 2 to 4 | 16 µg/mL | 1200 nM | inactive | 4 µg/mL | – | – | – | – | – | – | – | – | – | –
4 | O=C(O)CSC(=O)[C@H](Cc1c[nH]c2ccccc12)NC(=O)c1ccc(Cl)cc1 | – | inactive | 90 to 95% | 2 to 4 | 8 µg/mL | 190 nM | inactive | 4 µg/mL | – | – | – | – | – | – | – | – | – | –
5 | CSCC[C@H](NC(=O)c1ccc(Cl)cc1)C(=O)SCC(=O)O | – | inactive | 90 to 95% | 2 to 4 | 16 µg/mL | 940 nM | inactive | 4 µg/mL | 4.5 min | Non-Toxic | -6.43 kcal/mol | -21.8 kcal/mol | 19700 nM | -28.2 kcal/mol | Metabolite_Detected | Stable | Active | –
6 | CSCC[C@H](NC(=O)c1ccc(Cl)cc1)C(=O)O | Active | – | – | – | – | – | – | – | 4.2 min | – | – | – | – | – | – | – | – | Metabolite_Detected
7 | O=C(O)CSC(=O)[C@H](Cc1c[nH]c2ccccc12)NC(=O)c1ccc(Br)cc1 | – | inactive | 90 to 95% | 2 to 4 | 16 µg/mL | 880 nM | inactive | 4 µg/mL | – | – | – | – | – | – | – | – | – | –
8 | O=C(O)CSC(=O)[C@H](Cc1c[nH]c2ccccc12)NC(=O)c1ccc(F)cc1 | – | inactive | 90 to 95% | 2 to 4 | 16 µg/mL | 750 nM | inactive | 4 µg/mL | – | – | – | – | – | – | – | – | – | –
9 | CSCC[C@H](NC(=O)c1ccc([N+](=O)[O-])cc1)C(=O)SCC(=O)O | – | inactive | 90 to 95% | 2 to 4 | 8 µg/mL | 170 nM | inactive | 4 µg/mL | – | Non-Toxic | -7.18 kcal/mol | -9.6 kcal/mol | 5500 nM | -16.8 kcal/mol | Metabolite_Detected | Stable | – | –
10 | O=C(O)CSC(=O)[C@H](Cc1c[nH]c2ccccc12)NC(=O)c1ccc(C(F)(F)F)cc1 | – | inactive | 90 to 95% | 2 to 4 | 16 µg/mL | 1030 nM | inactive | 4 µg/mL | – | – | – | – | – | – | – | – | – | –
11 | O=C(O)CSC(=O)[C@H](Cc1c[nH]c2ccccc12)NC(=O)c1cccc(Br)c1 | – | inactive | 90 to 95% | 2 to 4 | 16 µg/mL | 620 nM | inactive | 4 µg/mL | – | – | – | – | – | – | – | – | – | –
12 | O=C(O)CSC(=O)[C@H](Cc1c[nH]c2ccccc12)NC(=O)c1ccc([N+](=O)[O-])cc1 | – | inactive | 90 to 95% | 2 to 4 | 8 µg/mL | 370 nM | inactive | 4 µg/mL | – | – | – | – | – | – | Metabolite_Detected | Stable | – | –
